Test [1] relates to Mus musculus. The test can be described thus: In Vivo detection in Mice brains after oral administration of 58.33 mg/kg detected in the form of AZT 5`-P after 48 hr. The test is classed as functional.
The test system of test [2] is Mus musculus. Description: In Vivo detection in Mice brains after oral administration of 58.33 mg/kg detected in the form of AZT after 0.5 hr. It is filed as functional.
Test [3] concerns Mus musculus. The test can be described thus: In Vivo detection in Mice brains after oral administration of 58.33 mg/kg detected in the form of AZT after 2 hr. The test is classed as functional.
For test [4], the system named is Mus musculus. The test can be described thus: In Vivo detection in Mice brains after oral administration of 58.33 mg/kg detected in the form of AZT after 48 hr. The test is classed as functional.
The subject of test [5] is Mus musculus. Description: In Vivo detection in Mice brains after oral administration of 58.33 mg/kg detected in the form of AZT phosphodiester 3 after 0.5 hr. It is filed as functional.
In test [6] the test system is Mus musculus. Description: In Vivo detection in Mice plasma after oral administration of 20 mg/kg detected in the form of AZT phosphodiester 2 after 0.5 hr. The arrangement: dose 20 mg/kg. It is filed as functional, organism-based.
Test [7] relates to Mus musculus. The test can be described thus: In Vivo detection of total AZT in Mice brains after oral administration of 58.33 mg/kg after 4 hr. It is filed as functional. In outline:
(§1)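 Male Swiss mice (18–20 g) dosed orally with a 3 mM solution in […] vehicle; decapitated at 0.5–48 h. Brains were homogenized in acetonitrile-water (3:1), centrifuged at 6000g for 40 min at 4 °C, lyophilized, redissolved in water and filtered (0.45 µm). Reversed-phase C18 column-switching HPLC with diode-array detection; standard spiking; vehicle-fed controls. Three mice per point, triplicates.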

Test [8] deals with Mus musculus. The test can be described thus: In Vivo detection in Mice plasma after oral administration of 58.33 mg/kg detected in the form of AZT 5`-P after 0.5 hr. It is filed as functional, organism-based. More on the design: dose 58.33 mg/kg.
Test [9] concerns Mus musculus. Description: In Vivo detection in Mice plasma after oral administration of 58.33 mg/kg detected in the form of AZT 5`-P after 2 hr. The test is classed as functional, organism-based. More on the design: dose 58.33 mg/kg.
Test [10] relates to Mus musculus. The test can be described thus: In Vivo detection in Mice plasma after oral administration of 58.33 mg/kg detected in the form of AZT 5`-P after 4 hr. The test is classed as functional, organism-based. More on the design: dose 58.33 mg/kg.
Test [11] concerns Mus musculus. The test can be described thus: In Vivo detection in Mice plasma after oral administration of 58.33 mg/kg detected in the form of AZT 5`-P after 8 hr. The test is classed as functional, organism-based. The arrangement: dose 58.33 mg/kg.
The test system of test [12] is Mus musculus. The test can be described thus: In Vivo detection in Mice plasma after oral administration of 58.33 mg/kg detected in the form of AZT phosphodiester 3 after 48 hr. The arrangement: dose 58.33 mg/kg. It is filed as functional, organism-based. In outline:
(§2)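 Male Swiss mice (18–20 g, six weeks old) given the test substance or vehicle ([…]) by gavage as a 3 mM solution (1.5 µmol/mouse). Aortic blood was collected into heparinized tubes at 0.5–48 h and centrifuged at 13000g for 10 min. Plasma was stored at -22 °C and analysed by HPLC. Three mice were used per time point, in triplicate. Values were not corrected for recovery.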

For test [13], the system named is Mus musculus. Description: In Vivo detection in Mice brains after oral administration of 58.33 mg/kg detected in the form of AZT phosphodiester 3 after 4 hr. It is filed as functional.
The test system of test [14] is Mus musculus. Description: In Vivo detection in Mice brains after oral administration of 58.33 mg/kg detected in the form of AZT phosphodiester 3 after 8 hr. The test is classed as functional.
Test [15] deals with Mus musculus. Description: In Vivo detection of total AZT in Mice plasma after oral administration of 58.33 mg/kg after 48 hr. It is filed as functional, organism-based. The arrangement: dose 58.33 mg/kg. An outline of the steps:
as §2

Test [16] concerns Mus musculus. The test can be described thus: In Vivo detection in Mice plasma after oral administration of 58.33 mg/kg detected in the form of AZT after 1 hr. The test is classed as functional, organism-based. More on the design: dose 58.33 mg/kg.
Test [17] has as its system Mus musculus. Description: In Vivo detection in Mice plasma after oral administration of 58.33 mg/kg detected in the form of AZT phosphodiester 2 after 2 hr. It is filed as functional, organism-based. More on the design: dose 58.33 mg/kg. In outline:
as §2

The test system of test [18] is Mus musculus. The test can be described thus: In Vivo detection in Mice plasma after oral administration of 58.33 mg/kg detected in the form of AZT phosphodiester 2 after 48 hr. It is filed as functional, organism-based. The arrangement: dose 58.33 mg/kg. An outline of the steps: as §2
Test [19] relates to Mus musculus. The test can be described thus: In Vivo detection of total AZT in Mice plasma after oral administration of 58.33 mg/kg after 24 hr. The test is classed as functional, organism-based. The arrangement: dose 58.33 mg/kg. An outline of the steps: as §2
The species named for test [20] is Mus musculus. The test can be described thus: (§3) Concentration of external nucleoside in mouse brain. It is filed as functional. In outline:
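Crude synaptosomes from three mouse brains were prepared by Gray–Whittaker homogenization in 10% sucrose buffered with 5 mM Tris-HCl, pH 7.4. The 7000g pellet was resuspended and incubated with each nucleoside at 3 mM for 15 min at 37 °C, stopped by cold 10-fold dilution and washed twice. Internal nucleoside was extracted in acetonitrile–water (3:1) and measured by HPLC.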

Test [21] relates to Mus musculus. The test can be described thus: In Vivo detection in Mice plasma after oral administration of 58.33 mg/kg detected in the form of AZT 5`-P after 24 hr. The test is classed as functional, organism-based. The arrangement: dose 58.33 mg/kg.
For test [22], the species on record is Mus musculus. The description is as §3. It is filed as functional. An outline of the steps: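 Male Swiss mice (6 weeks, 18–20 g) dosed by oral gavage in saline vehicle at 20 mg/kg AZT or molar equivalent (3 mM, 1.5 µmol/mouse). Brains taken 0.5–48 h post-dose, homogenized in acetonitrile–water 3:1, centrifuged, lyophilized and filtered. Analysed by column-switching C18 HPLC with diode-array detection against spiked standards and vehicle controls. Three mice per time point, triplicates; not recovery-corrected.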
The source holds these as a separate data set.

Test [23] concerns Mus musculus. The test can be described thus: In Vivo detection in Mice brains after oral administration of 41.63 mg/kg detected in the form of AZT 5`-P after 1 hr. The test is classed as functional.
Test [24] has as its system Mus musculus. The test can be described thus: In Vivo detection in Mice brains after oral administration of 41.63 mg/kg detected in the form of AZT 5`-P after 8 hr. The test is classed as functional.
The subject of test [25] is Mus musculus. The test can be described thus: In Vivo detection in Mice brains after oral administration of 41.63 mg/kg detected in the form of AZT after 0.5 hr. It is filed as functional.
Test [26] deals with Mus musculus. The test can be described thus: In Vivo detection in Mice brains after oral administration of 41.63 mg/kg detected in the form of AZT after 24 hr. It is filed as functional.
Test [27] deals with Mus musculus. Description: In Vivo detection in Mice plasma after oral administration of 41.63 mg/kg detected in the form of AZT 5`-P after 1 hr. The test is classed as functional, organism-based. The arrangement: dose 41.63 mg/kg.
The test system of test [28] is Mus musculus. The test can be described thus: In Vivo detection in Mice plasma after oral administration of 41.63 mg/kg detected in the form of AZT after 24 hr. The test is classed as functional, organism-based. More on the design: dose 41.63 mg/kg.
The test system of test [29] is Mus musculus. Description: In Vivo detection in Mice plasma after oral administration of 41.63 mg/kg detected in the form of AZT after 8 hr. The test is classed as functional, organism-based. The arrangement: dose 41.63 mg/kg.
Test [30] concerns Mus musculus. The test can be described thus: In Vivo detection in Mice plasma after oral administration of 41.63 mg/kg detected in the form of AZT phosphodiester 2 after 1 hr. More on the design: dose 41.63 mg/kg. The test is classed as functional, organism-based.
Test [31] concerns Mus musculus. The test can be described thus: In Vivo detection of total AZT in Mice brains after oral administration of 41.63 mg/kg after 8 hr. The test is classed as functional. In outline: as §1
Test [32] has as its system Mus musculus. The test can be described thus: In Vivo detection in Mice brains after oral administration of 41.63 mg/kg detected in the form of AZT phosphodiester 2 after 24 hr. The test is classed as functional.
Test [33] relates to Mus musculus. Description: In Vivo detection of total AZT in Mice plasma after oral administration of 41.63 mg/kg after 1 hr. It is filed as functional, organism-based. More on the design: dose 41.63 mg/kg. In outline:
as §2

For test [34], the system named is Mus musculus. Description: In Vivo detection of total AZT in Mice plasma after oral administration of 41.63 mg/kg after 24 hr. It is filed as functional, organism-based. More on the design: dose 41.63 mg/kg. In outline: as §2
Test [35] has as its system Mus musculus. Description: In Vivo detection in Mice brains after oral administration of 41.63 mg/kg detected in the form of AZT phosphodiester 2 after 4 hr. It is filed as functional.
Test [36] deals with Mus musculus. The test can be described thus: In Vivo detection in Mice plasma after oral administration of 41.63 mg/kg detected in the form of AZT after 0.5 hr. The test is classed as functional, organism-based. More on the design: dose 41.63 mg/kg.
In test [37] the test system is Mus musculus. Description: In Vivo detection in Mice brains after oral administration of 41.63 mg/kg detected in the form of AZT 5`-P after 2 hr. It is filed as functional.

As to `CCCCCCCCCCCCCCCCOP(=O)(OCCO[C@H]1O[C@H](CO)[C@@H](O)[C@H](O)[C@@H]1O)OCC1OC(n2cc(C)c(=O)[nH]c2=O)CC1N=[N+]=[N-]` (some centres not stated), the Brain content in test [1] came to 58.6 nmol/g; in test [2] it was 1.5 nmol/g; in [3] it was 2.9 nmol/g; in test [4], 1.1 nmol/g; in [5], 0 nmol/g; in [7], 122 nmol/g. Moreover, the Brain content in test [13] and in test [14] was 0 nM ml-1 each time. For the same molecule, the Plasma content in test [6] came out at 0 nM ml-1; in test [8], 12.1 nM ml-1; in [9] it was 4 nM ml-1; in [10] it was 3 nM ml-1; in test [11] it was 17.7 nM ml-1; in [12], 0 nM ml-1. Also, the Plasma content in test [15] was 14.2 nM ml-1; in test [16], 1.3 nM ml-1; in test [17] it was 0 nM ml-1; in test [18], 0 nM ml-1; in [19] it was 28.5 nM ml-1; in test [21], 28.5 nM ml-1. The External nucleoside in test [20] was found to be 9100 nM/g.
Take `Cc1cn([C@H]2C[C@H](N=[N+]=[N-])[C@@H](COP(=O)(O)OCCO[C@H]3O[C@H](CO)[C@@H](O)[C@H](O)[C@@H]3O)O2)c(=O)[nH]c1=O`: the External nucleoside in [22] is 8000 nM/g. Further, the Brain content in [23] turned out to be 79.3 nmol/g; in test [24], 33.3 nmol/g; in test [25], 1.8 nmol/g; in test [26], 0.8 nmol/g; in test [31], 43.1 nM ml-1; in test [32], 4.5 nM ml-1. Moreover, the results for the Brain content in test [35] and in test [37] were 7.9 nM ml-1 and 19.8 nM ml-1, respectively. Besides, the Plasma content turned out to be 20 nM ml-1 in [27]; 0 nM ml-1 in test [28]; 0 nM ml-1 in test [29]; 5.2 nM ml-1 in [30]; 43.5 nM ml-1 in [33]; 26.8 nM ml-1 in test [34]. Further, the Plasma content in test [36] is 31.6 nM ml-1.

The values above are taken from ChEMBL document CHEMBL1125520, “Improved brain delivery of AZT using a glycosyl phosphotriester prodrug” (1992).
